Published values of several laboratories.

SMILES	tested on	test	test system	conditions	measurement	result
NCCNC(=O)O[C@H]1CCC[C@@]2(C1)OOC1(O2)C2CC3CC(C2)CC1C3 (some centres unmarked)	–	–	male CD-1 mouse, plasma	oral, 10 mg/kg	Cmax	240 ng/mL
CC(O)(CS(=O)(=O)c1ccc(F)cc1)C(=O)Nc1ccc(C#N)c(C(F)(F)F)c1 (centres unmarked)	Vero	cell growth or viability, resazurin	–	–	CC50	> 100 µM
CNC(=O)c1ccc(-c2cnn3ccc(C(=O)N(C)c4ccc(Cl)c(C(=O)OC)c4)cc23)cc1	–	–	female C57BL/6 mouse, plasma	oral, 1 mg/kg/day	Cmax	0.1 ng/mL
COCC1=N[C@@]2(O)[C@H](C(=O)N(C)OC)[C@@H](c3ccccc3)[C@]3(c4ccc(OC)cc4)Oc4cc(OC)cc(OC)c4[C@]23N1	Vero	cell growth or viability, MTT	–	24 h	CC50	> 20 µM
CC(C)(N)CNC(=O)O[C@H]1CCC[C@@]2(C1)OOC1(O2)C2CC3CC(C2)CC1C3 (some centres unmarked)	–	–	male CD-1 mouse, plasma	oral, 10 mg/kg	Cmax	191 ng/mL
COc1ccsc1CNCC[C@@]1(c2ccccn2)CCOC2(CCCC2)C1	–	–	human, plasma	intravenous, 3 mg, single dose, healthy volunteers, infusion	Vd	129 L
COc1ccc([C@@]23Oc4cc(OC)cc(OC)c4[C@@]24N=C(C2CC2)N[C@@]4(O)[C@H](C(=O)N(C)OC)[C@H]3c2ccccc2)cc1	Vero	cell growth or viability, MTT	–	24 h	CC50	> 20 µM
CNC(=O)c1ccc(-c2cnn3ccc(C(=O)N(C)c4ccc(Cl)c(C(=O)O)c4)cc23)cc1	–	–	female C57BL/6 mouse, plasma	oral, 3 mg/kg/day	Cmax	1 ng/mL
